pIC50: −log10 of the molar value. Activity calls are given as the source filed them. The calls are words filed in the database; no cut-off is given here.
System: Erythrocyte
Assay: Antioxidant activity in human erythrocytes assessed as protection against AAPH-induced hemolysis at 50 uM preincubated for 20 mins followed by AAPH addition and measured after 2 hrs by spectrophotometric method relative to control
Format: functional
Conditions: time 140 min, 2.333 h
Summary of the method: (§1)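 Erythrocyte hemolysis assay with AAPH as the free-radical initiator, testing 50 and 400 µM. Results are expressed as relative protection of membranes against oxidative damage, each the mean of two independent experiments.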

SMILES | fold change (FC)
Cc1ccc(-c2c(N)c(C(F)(F)F)nn2-c2ccc(S(N)(=O)=O)cc2)cc1.Cl | 1.18
Cl.Nc1c(C(F)(F)F)n[nH]c1-c1ccccc1 | 1.03

System: Streptococcus pyogenes
Assay: Antibacterial activity against Streptococcus pyogenes
Format: functional
Conditions: not given

SMILES | MIC
Cc1ccc(-c2c(N)c(C(F)(F)F)nn2-c2ccc(S(N)(=O)=O)cc2)cc1.Cl | > 250 µg/mL
Cl.Nc1c(C(F)(F)F)n[nH]c1-c1ccccc1 | > 250 µg/mL

System: Proteus vulgaris
Assay: Antibacterial activity against Proteus vulgaris
Format: functional
Conditions: not given

SMILES | MIC
Cc1ccc(-c2c(N)c(C(F)(F)F)nn2-c2ccc(S(N)(=O)=O)cc2)cc1.Cl | > 250 µg/mL
Cl.Nc1c(C(F)(F)F)n[nH]c1-c1ccccc1 | > 250 µg/mL

System: not listed separately
Assay: Antioxidant activity assessed as ABTS radical scavenging activity measured after 1 hr by UV-vis spectrophotometric method
Format: functional
Conditions: not given
Summary of the method: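 ABTS cation-radical decolorization was read spectrophotometrically as the fall in absorbance after 1 h. Trolox was the reference. TEAC was taken as the ratio of concentration-response slopes, test/Trolox, and IC50 was also derived. Data are mean ± SEM, n = 3.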

SMILES | pIC50
Cl.Nc1c(C(F)(F)F)n[nH]c1-c1ccccc1 | 4.38

System: Trichophyton tonsurans
Assay: Antifungal activity against Trichophyton tonsurans
Format: functional
Conditions: not given

SMILES | MIC
Cc1ccc(-c2c(N)c(C(F)(F)F)nn2-c2ccc(S(N)(=O)=O)cc2)cc1.Cl | > 200 µg/mL
Cl.Nc1c(C(F)(F)F)n[nH]c1-c1ccccc1 | > 200 µg/mL

System: Pseudomonas aeruginosa
Assay: Antibacterial activity against Pseudomonas aeruginosa
Format: functional
Conditions: not given

SMILES | MIC
Cc1ccc(-c2c(N)c(C(F)(F)F)nn2-c2ccc(S(N)(=O)=O)cc2)cc1.Cl | > 250 µg/mL
Cl.Nc1c(C(F)(F)F)n[nH]c1-c1ccccc1 | > 250 µg/mL

System: Rattus norvegicus
Assay: Antiinflammatory activity in rat model of carrageenan-induced paw edema assessed as inhibition of hind paw swelling at 15 mg/kg, ip measured after 5 hrs
Format: functional, organism-based
Conditions: not given

SMILES | Activity
Cc1ccc(-c2c(N)c(C(F)(F)F)nn2-c2ccc(S(N)(=O)=O)cc2)cc1.Cl | Active

System: Escherichia coli
Assay: Antibacterial activity against Escherichia coli
Format: functional
Conditions: not given

SMILES | MIC
Cc1ccc(-c2c(N)c(C(F)(F)F)nn2-c2ccc(S(N)(=O)=O)cc2)cc1.Cl | > 250 µg/mL
Cl.Nc1c(C(F)(F)F)n[nH]c1-c1ccccc1 | > 250 µg/mL

System: Citrobacter braakii
Assay: Antibacterial activity against Citrobacter braakii
Format: functional
Conditions: not given

SMILES | MIC
Cc1ccc(-c2c(N)c(C(F)(F)F)nn2-c2ccc(S(N)(=O)=O)cc2)cc1.Cl | > 250 µg/mL
Cl.Nc1c(C(F)(F)F)n[nH]c1-c1ccccc1 | > 250 µg/mL

System: Rattus norvegicus
Assay: Antiinflammatory activity in rat model of carrageenan-induced paw edema assessed as inhibition of hind paw swelling at 15 mg/kg, ip measured after 1 hr relative to control
Format: functional
Conditions: not given

SMILES | inhibition in vivo at 15 mg/kg
Cl.Nc1c(C(F)(F)F)n[nH]c1-c1ccccc1 | 44.8%

System: Trichophyton interdigitale
Assay: Antifungal activity against Trichophyton mentagrophytes var. interdigitale
Format: functional
Conditions: not given

SMILES | MIC
Cc1ccc(-c2c(N)c(C(F)(F)F)nn2-c2ccc(S(N)(=O)=O)cc2)cc1.Cl | 200 µg/mL
Cl.Nc1c(C(F)(F)F)n[nH]c1-c1ccccc1 | > 200 µg/mL

System: Epidermophyton floccosum
Assay: Antifungal activity against Epidermophyton floccosum
Format: functional
Conditions: not given

SMILES | MIC
Cc1ccc(-c2c(N)c(C(F)(F)F)nn2-c2ccc(S(N)(=O)=O)cc2)cc1.Cl | 200 µg/mL
Cl.Nc1c(C(F)(F)F)n[nH]c1-c1ccccc1 | > 200 µg/mL

System: Rattus norvegicus
Assay: Analgesic activity in rat assessed as prolongation of latency period at 15 mg/kg, ip measured after 1 hr by hot-plate test relative to control
Format: functional
Conditions: not given
Summary of the method: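 Hot-plate test in rats. Compounds were given by intraperitoneal injection. Latency was read at 1 h and, for some compounds, also at 2 h after dosing. Results are expressed as % prolongation of the latent period versus vehicle-treated control. Significance was given as p-values.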

SMILES | Activity
Cc1ccc(-c2c(N)c(C(F)(F)F)nn2-c2ccc(S(N)(=O)=O)cc2)cc1.Cl | inactive
Cl.Nc1c(C(F)(F)F)n[nH]c1-c1ccccc1 | 91.8%

System: Trichophyton rubrum
Assay: Antifungal activity against Trichophyton rubrum
Format: functional
Conditions: not given

SMILES | MIC
Cc1ccc(-c2c(N)c(C(F)(F)F)nn2-c2ccc(S(N)(=O)=O)cc2)cc1.Cl | 200 µg/mL
Cl.Nc1c(C(F)(F)F)n[nH]c1-c1ccccc1 | > 200 µg/mL

System: Microsporum canis
Assay: Antifungal activity against Microsporum canis
Format: functional
Conditions: not given

SMILES | MIC
Cc1ccc(-c2c(N)c(C(F)(F)F)nn2-c2ccc(S(N)(=O)=O)cc2)cc1.Cl | 200 µg/mL
Cl.Nc1c(C(F)(F)F)n[nH]c1-c1ccccc1 | > 200 µg/mL

System: Erythrocyte
Assay: Antioxidant activity in human erythrocytes assessed as protection against AAPH-induced hemolysis at 400 uM preincubated for 20 mins followed by AAPH addition and measured after 2 hrs by spectrophotometric method relative to control
Format: functional
Conditions: time 140 min, 2.333 h
Summary of the method: as §1

SMILES | fold change (FC)
Cc1ccc(-c2c(N)c(C(F)(F)F)nn2-c2ccc(S(N)(=O)=O)cc2)cc1.Cl | 1.17
Cl.Nc1c(C(F)(F)F)n[nH]c1-c1ccccc1 | 0.01

System: Klebsiella pneumoniae
Assay: Antibacterial activity against Klebsiella pneumoniae
Format: functional
Conditions: not given

SMILES | MIC
Cc1ccc(-c2c(N)c(C(F)(F)F)nn2-c2ccc(S(N)(=O)=O)cc2)cc1.Cl | > 250 µg/mL
Cl.Nc1c(C(F)(F)F)n[nH]c1-c1ccccc1 | > 250 µg/mL

System: Staphylococcus aureus
Assay: Antibacterial activity against Staphylococcus aureus
Format: functional
Conditions: not given

SMILES | MIC
Cc1ccc(-c2c(N)c(C(F)(F)F)nn2-c2ccc(S(N)(=O)=O)cc2)cc1.Cl | > 250 µg/mL
Cl.Nc1c(C(F)(F)F)n[nH]c1-c1ccccc1 | > 250 µg/mL

System: Neisseria gonorrhoeae
Assay: Antibacterial activity against Neisseria gonorrhoeae
Format: functional
Conditions: not given

SMILES | MIC
Cc1ccc(-c2c(N)c(C(F)(F)F)nn2-c2ccc(S(N)(=O)=O)cc2)cc1.Cl | 250 µg/mL
Cl.Nc1c(C(F)(F)F)n[nH]c1-c1ccccc1 | 62.5 µg/mL

System: Shigella flexneri
Assay: Antibacterial activity against Shigella flexneri
Format: functional
Conditions: not given

SMILES | MIC
Cc1ccc(-c2c(N)c(C(F)(F)F)nn2-c2ccc(S(N)(=O)=O)cc2)cc1.Cl | > 250 µg/mL
Cl.Nc1c(C(F)(F)F)n[nH]c1-c1ccccc1 | > 250 µg/mL

System: Nannizzia gypsea
Assay: Antifungal activity against Trichophyton gypseum
Format: functional
Conditions: not given

SMILES | MIC
Cc1ccc(-c2c(N)c(C(F)(F)F)nn2-c2ccc(S(N)(=O)=O)cc2)cc1.Cl | > 200 µg/mL
Cl.Nc1c(C(F)(F)F)n[nH]c1-c1ccccc1 | > 200 µg/mL

System: not listed separately
Assay: Antioxidant activity assessed as AAPH scavenging activity by measuring residual fluorescence at 10 uM measured at 1 min interval for 30 mins by ORAC fluorescein assay relative to control
Format: functional
Conditions: not given
Summary of the method: (§2)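 ORAC-FL assay with fluorescein as the probe and AAPH as the peroxyl radical generator. The loss of fluorescence over time was followed, and the result is given as % fluorescence restored at 10 and 50 µM. Each value is the mean of two independent experiments.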

SMILES | Activity
Cc1ccc(-c2c(N)c(C(F)(F)F)nn2-c2ccc(S(N)(=O)=O)cc2)cc1.Cl | 14.6%

System: Trichophyton violaceum
Assay: Antifungal activity against Trichophyton violaceum
Format: functional
Conditions: not given

SMILES | MIC
Cc1ccc(-c2c(N)c(C(F)(F)F)nn2-c2ccc(S(N)(=O)=O)cc2)cc1.Cl | > 200 µg/mL
Cl.Nc1c(C(F)(F)F)n[nH]c1-c1ccccc1 | > 200 µg/mL

System: Candida albicans
Assay: Antifungal activity against Candida albicans
Format: functional
Conditions: not given

SMILES | MIC
Cc1ccc(-c2c(N)c(C(F)(F)F)nn2-c2ccc(S(N)(=O)=O)cc2)cc1.Cl | > 200 µg/mL
Cl.Nc1c(C(F)(F)F)n[nH]c1-c1ccccc1 | > 200 µg/mL

System: Mycobacterium tuberculosis
Assay: Antitubercular activity against Mycobacterium tuberculosis H37Rv
Format: functional
Conditions: not given
Summary of the method: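 Mycobacterium tuberculosis strain H37Rv; minimum inhibitory concentration (MIC) taken as the lowest level needed to inhibit bacterial growth; isoniazid and pyrazinamide served as reference drugs.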

SMILES | MIC
Cl.Nc1c(C(F)(F)F)n[nH]c1-c1ccccc1 | 6.2 µg/mL

System: Serratia marcescens
Assay: Antibacterial activity against Serratia marcescens
Format: functional
Conditions: not given

SMILES | MIC
Cc1ccc(-c2c(N)c(C(F)(F)F)nn2-c2ccc(S(N)(=O)=O)cc2)cc1.Cl | > 250 µg/mL
Cl.Nc1c(C(F)(F)F)n[nH]c1-c1ccccc1 | > 250 µg/mL

System: not listed separately
Assay: Selectivity index, ratio of IC50 for HDF cells to IC50 for human HeLa cells
Format: toxicity
Conditions: HDF cells versus HeLa cells, read-out: Ratio IC50

SMILES | selectivity ratio
Cl.Nc1c(C(F)(F)F)n[nH]c1-c1ccccc1 | > 53.8

System: HeLa
Assay: Cytotoxicity against human HeLa cells
Format: functional, cell-based
Conditions: Homo sapiens, HeLa; read-out: IC50

SMILES | pIC50
Cl.Nc1c(C(F)(F)F)n[nH]c1-c1ccccc1 | 5.73

System: NHDF
Assay: Cytotoxicity against HDF cells
Format: cell-based, Homo sapiens
Conditions: nhdf

SMILES | IC50
Cl.Nc1c(C(F)(F)F)n[nH]c1-c1ccccc1 | Not Active

System: not listed separately
Assay: Antioxidant activity assessed as AAPH scavenging activity by measuring residual fluorescence at 50 uM measured at 1 min interval for 30 mins by ORAC fluorescein assay relative to control
Format: functional
Conditions: not given
Summary of the method: as §2

SMILES | Activity
Cc1ccc(-c2c(N)c(C(F)(F)F)nn2-c2ccc(S(N)(=O)=O)cc2)cc1.Cl | 47.1%
